Experiment [1] concerns Staphylococcus aureus. Put plainly: Antibacterial activity against Staphylococcus aureus CGMCC 1.8721 measured after 12 to 14 hrs. The experiment is classed as functional. Summed up: (§1)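 Twofold (double) dilution method for in vitro antibacterial activity, with fosfomycin sodium, ciprofloxacin and propineb as positive controls.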
The subject of experiment [2] is Staphylococcus aureus. Put plainly: Antibacterial activity against methicillin-resistant Staphylococcus aureus ATCC 43300 measured after 12 to 14 hrs. The experiment is classed as functional. In short, it runs like this:
(§2)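 In vitro double dilution method, run alongside fosfomycin sodium, ciprofloxacin and propineb as positive controls.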

The subject of experiment [3] is Bacillus cereus. Briefly: Antibacterial activity against Bacillus cereus CGMCC 1.1846 measured after 12 to 14 hrs. The experiment is classed as functional. Summed up:
as §1

Experiment [4] relates to Ralstonia solanacearum. Briefly: Antibacterial activity against Ralstonia solanacearum CGMCC 1.12711 measured after 12 to 14 hrs. The format is functional. In short, it runs like this:
as §2

For experiment [5], the system named is Staphylococcus aureus. Put plainly: Potency index, ratio of ciprofloxacin MIC to test compound MIC for methicillin-resistant Staphylococcus aureus ATCC 43300. The experiment is classed as functional.
The test system of experiment [6] is Bacillus cereus. Put plainly: Potency index, ratio of ciprofloxacin MIC to test compound MIC for Bacillus cereus CGMCC 1.1846. The format is functional.
Experiment [7] concerns Ralstonia solanacearum. Briefly: Potency index, ratio of propineb MIC to test compound MIC for Ralstonia solanacearum CGMCC 1.12711. The format is functional.
Experiment [8] deals with Staphylococcus aureus. Briefly: Bactericidal activity against Staphylococcus aureus assessed as disruption of bacterial membrane at 1.5625 micromol/l after 1 hr by Hoechst/propidium iodide staining based fluorescence microscopic analysis. The experiment is classed as functional, organism-based. Summed up: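 S. aureus cells were incubated with compound for 1 h, then dual-stained with Hoechst and propidium iodide and imaged by fluorescence microscopy, with untreated cells as the control. Hoechst enters intact cells and gives blue fluorescence. PI gives red fluorescence only when the membrane is disrupted. Blue, red and merged channels were compared.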

Experiment [9] relates to Staphylococcus aureus. Briefly: Induction of morphological changes in Staphylococcus aureus assessed as appearance of rough cell surface at 1.5625 micromol/l after 1 hr by scanning electron microscopic analysis. The experiment is classed as functional, organism-based. In short, it runs like this:
(§3)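 Cell-surface morphology of compound-treated S. aureus was imaged by scanning electron microscopy and compared with an untreated blank group.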

The subject of experiment [10] is Staphylococcus aureus. Put plainly: Induction of morphological changes in Staphylococcus aureus assessed as appearance of irregular cell surface at 1.5625 micromol/l after 1 hr by scanning electron microscopic analysis. The experiment is classed as functional, organism-based. Summed up:
as §3

In experiment [11] the test system is Staphylococcus aureus. Briefly: Induction of morphological changes in Staphylococcus aureus assessed as disruption of cell membrane at 0.5 MIC after 1 hr by transmission electron microscopic analysis. The experiment is classed as functional, organism-based. The note with it: 0.5 M. In short, it runs like this:
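S. aureus cells were exposed to compound for 1 h, then imaged by transmission electron microscopy for cell-membrane boundary integrity, with untreated cells as the comparison.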

The next experiment relates to Calf thymus DNA. Put plainly: Binding affinity to calf thymus DNA by isothermal titration calorimetric method. The format is nucleic-acid assay, Bos taurus. Summed up: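 DNA was titrated with compound by isothermal titration calorimetry at 298 K. Heat flow was recorded over time, and thermodynamic constants were obtained by fitting to an independent binding model.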
A general note: In ITC the heat of successive injections is recorded.

This note sets out measurements from ChEMBL document CHEMBL4270603, “Computer-aided drug discovery: Novel 3,9-disubstituted eudistomin U derivatives as potent antibacterial agents” (Eur J Med Chem, 2018).

Structures are written as SMILES. Values after ≈ are worked out from the molar mass of the structure shown. Active and inactive are the calls of the source.

Broadly, the MIC is the smallest concentration in the dilution series that meets the test's criterion for growth inhibition. A higher MIC goes with weaker potency. By Kd is commonly meant the concentration at which binding is half-saturated. The low end stands for a tighter complex, the high end for a looser complex. Take `OCc1cc2c3ccccc3n(Cc3ccc(Br)cc3)c2c(-c2c[nH]c3ccccc23)n1`: the MIC with Staphylococcus aureus [1] is 3.12 µM (≈ 1.51 µg/mL); against Staphylococcus aureus [2] it was 3.12 µM (≈ 1.51 µg/mL); in the experiment on Bacillus cereus [3], 3.12 µM (≈ 1.51 µg/mL); against Ralstonia solanacearum [4], 1.56 µM (≈ 0.754 µg/mL). Besides, the Ratio is 4 with Staphylococcus aureus [5], 2 in the experiment on Bacillus cereus [6] and 16 with Ralstonia solanacearum [7]. Besides, the outcome with Staphylococcus aureus [8], in the experiment on Staphylococcus aureus [9], with Staphylococcus aureus [10] and with Staphylococcus aureus [11] was Active. Moreover, the Kd with Calf thymus DNA was 553 nM. For the same molecule, the Ka in the experiment with Calf thymus DNA (Bos taurus) was found to be 1.81 ×10⁶ /M.

`OCc1cc2c3ccccc3n(Cc3cccc(C(F)(F)F)c3)c2c(-c2c[nH]c3ccccc23)n1`: the MIC in the experiment on Staphylococcus aureus [1] amounted to 3.12 µM (≈ 1.47 µg/mL); in the experiment with Staphylococcus aureus [2], 12.5 µM (≈ 5.89 µg/mL); against Bacillus cereus [3] it was 3.12 µM (≈ 1.47 µg/mL); in the experiment on Ralstonia solanacearum [4], 3.12 µM (≈ 1.47 µg/mL). Further, the Ratio in the experiment with Bacillus cereus [6] is on record as 2.

`OCc1cc2c3ccccc3n(Cc3ccc(F)cc3)c2c(-c2c[nH]c3ccccc23)n1`: the MIC with Staphylococcus aureus [1] came to 6.25 µM (≈ 2.63 µg/mL); in the experiment on Staphylococcus aureus [2], 3.12 µM (≈ 1.32 µg/mL); against Bacillus cereus [3], 3.12 µM (≈ 1.32 µg/mL); in the experiment with Ralstonia solanacearum [4], 6.25 µM (≈ 2.63 µg/mL). In addition, the Ratio stood at 4 in the experiment on Staphylococcus aureus [5] and 2 in the experiment on Bacillus cereus [6].

Take `Cc1cccc(Cn2c3ccccc3c3cc(CO)nc(-c4c[nH]c5ccccc45)c32)c1`: the MIC in the experiment with Staphylococcus aureus [1] turned out to be 3.12 µM (≈ 1.3 µg/mL); in the experiment on Staphylococcus aureus [2], 100 µM (≈ 41.8 µg/mL); against Bacillus cereus [3], 3.12 µM (≈ 1.3 µg/mL); against Ralstonia solanacearum [4], 3.12 µM (≈ 1.3 µg/mL). The Ratio with Bacillus cereus [6] is given as 2.

Take `COC(=O)c1cc2c([nH]c3ccccc32)c(-c2cn(C(C)=O)c3ccccc23)n1`: the MIC against Staphylococcus aureus [1], in the experiment on Staphylococcus aureus [2], against Bacillus cereus [3] and against Ralstonia solanacearum [4] was > 100 µM each time.
